# Experimental data pooled from the literature.
# Protocols differ between the studies behind these lines.
# CA1: Carbonic anhydrase 1 (CA1, Homo sapiens, UniProt P00915)
# LATS1: Serine/threonine-protein kinase LATS1 (LATS1, Homo sapiens, UniProt O95835)
# SLC18A2: Synaptic vesicular amine transporter (SLC18A2, Homo sapiens, UniProt Q05940)
SMILES,target,observed,mode,technique,pH,setting,IC50
CCOCCn1c(C2CCN(CCc3ccc(C(C)(C)C(=O)O)cc3)CC2)nc2ccccc21,CA1,enzyme activity,inhibitor,absorbance,pH 7.4,,14 µM
OC1(c2ccc(-c3ccnc4[nH]cc(F)c34)cc2)CNC1,LATS1,target engagement in cells,,BRET,,,28.4 µM
COc1cc2ncnc(Nc3ccc(F)c(Cl)c3)c2cc1NC(=O)/C=C/CN1CCCCC1,SLC18A2,transporter uptake,inhibitor,radiometric,,cell membranes,0.433 µM
Nc1nc2c(ncn2COCCO)c(=O)[nH]1,CA1,enzyme activity,inhibitor,absorbance,pH 7.4,,10.8 µM
Clc1ccc(Cn2c(CN3CCCC3)nc3ccccc32)cc1,SLC18A2,transporter uptake,inhibitor,,,,7.23 µM
OCCOCCN1CCN(C(c2ccccc2)c2ccc(Cl)cc2)CC1 (centres unmarked),CA1,enzyme activity,inhibitor,absorbance,pH 7.4,,15.1 µM
Cc1cc(-c2ccnc3[nH]cc(F)c23)cc(F)c1[C@@]1(O)[C@H](C)CN(C2COC2)C[C@@H]1C,LATS1,target engagement in cells,,BRET,,,0.058 µM
NC(=O)c1nnn(Cc2cc(Cl)c(C(=O)c3ccc(Cl)cc3)c(Cl)c2)c1N,"Alpha-2A adrenergic receptor (ADRA2A, Homo sapiens, UniProt P08913)",cAMP,antagonist,,,,0.612 µM
COc1ccnc(C[S+]([O-])c2nc3ccc(OC(F)F)cc3[nH]2)c1OC (centres unmarked),CA1,enzyme activity,inhibitor,absorbance,pH 7.4,,10.6 µM
Cc1cc(-c2ccnc3[nH]cc(F)c23)cc(F)c1[C@@]1(O)[C@H](C)CN(C2CCS(=O)(=O)CC2)C[C@@H]1C,LATS1,target engagement in cells,,BRET,,,0.136 µM
C=CCNc1c2c([nH]c(=O)c1C(=O)OCC)CCC2,"Gag-Pol polyprotein, reverse transcriptase (gag-pol, Human immunodeficiency virus 1, UniProt P03366)",enzyme activity,inhibitor,,,,> 100 µM
CCCCN(CCCC)CCC(O)c1cc2c(Cl)cc(Cl)cc2c2cc(C(F)(F)F)ccc12 (centres unmarked),SLC18A2,transporter uptake,inhibitor,radiometric,,cell membranes,0.94 µM
CC(=O)N1C[C@@H](C)[C@](O)(c2c(C)cc(-c3ccnc4[nH]cc(F)c34)cc2F)[C@@H](C)C1,LATS1,target engagement in cells,,BRET,,,0.077 µM
CCOc1ccccc1OCCN[C@H](C)Cc1ccc(OC)c(S(N)(=O)=O)c1,SLC18A2,transporter uptake,inhibitor,,,,1.86 µM
CC(C)[C@H](N)C(=O)OCCOCn1cnc2c(=O)[nH]c(N)nc21,"Carbonic anhydrase 2 (CA2, Homo sapiens, UniProt P00918)",enzyme activity,inhibitor,absorbance,pH 7.4,,9.1 µM
OC1(c2ccc(-c3ccnc4[nH]cc(F)c34)cc2)CCNC1 (centres unmarked),LATS1,target engagement in cells,,BRET,,,10.3 µM
N#Cc1ccc2[nH]cc(CCCCN3CCN(c4ccc5oc(C(N)=O)cc5c4)CC3)c2c1,SLC18A2,transporter uptake,inhibitor,radiometric,,cell membranes,0.069 µM
OC1(c2ccc(-c3ccnc4[nH]cc(F)c34)cc2)CCCNC1 (centres unmarked),LATS1,target engagement in cells,,BRET,,,9.97 µM
O=C(O)COCCN1CCN(C(c2ccccc2)c2ccc(Cl)cc2)CC1 (centres unmarked),CA1,enzyme activity,inhibitor,absorbance,pH 7.4,,14.6 µM
OC1(c2ccc(Cl)c(C(F)(F)F)c2)CCN(CCCC(c2ccc(F)cc2)c2ccc(F)cc2)CC1,SLC18A2,transporter uptake,inhibitor,radiometric,,cell membranes,0.594 µM
